Measurements: article PMC7340475 (Drug Design, Development and Therapy, 2020)
Like-named read-outs stand apart in the source and are kept apart here.

Columns and labels:
CHO cells = conditions: cited from earlier work
α2A-AR [1] = target: T1, α2A-AR (Homo sapiens, UniProt P08913); assay: cAMP-Glo assay, forskolin induced cAMP accumulation in transfected COS-7 cells; assay type: cell-based
T1 sequence (P08913 1-465): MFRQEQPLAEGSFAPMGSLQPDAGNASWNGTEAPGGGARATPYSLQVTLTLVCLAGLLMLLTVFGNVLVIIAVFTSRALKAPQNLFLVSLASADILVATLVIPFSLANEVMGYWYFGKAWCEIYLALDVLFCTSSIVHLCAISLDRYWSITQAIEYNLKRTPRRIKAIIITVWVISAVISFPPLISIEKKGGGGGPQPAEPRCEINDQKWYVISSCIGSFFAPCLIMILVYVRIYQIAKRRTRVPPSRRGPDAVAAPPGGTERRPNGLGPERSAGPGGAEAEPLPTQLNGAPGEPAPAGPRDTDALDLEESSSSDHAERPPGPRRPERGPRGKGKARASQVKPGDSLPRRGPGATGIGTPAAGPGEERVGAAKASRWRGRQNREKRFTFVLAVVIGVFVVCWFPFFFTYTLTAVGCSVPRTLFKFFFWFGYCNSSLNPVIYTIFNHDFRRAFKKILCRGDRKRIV

α2C-AR = target: T2, α2C-AR (Homo sapiens, UniProt P18825); assay: Saturation binding assay of the radioligand; conditions: read-out: KD α2C-AR
T2 sequence (P18825 1-462): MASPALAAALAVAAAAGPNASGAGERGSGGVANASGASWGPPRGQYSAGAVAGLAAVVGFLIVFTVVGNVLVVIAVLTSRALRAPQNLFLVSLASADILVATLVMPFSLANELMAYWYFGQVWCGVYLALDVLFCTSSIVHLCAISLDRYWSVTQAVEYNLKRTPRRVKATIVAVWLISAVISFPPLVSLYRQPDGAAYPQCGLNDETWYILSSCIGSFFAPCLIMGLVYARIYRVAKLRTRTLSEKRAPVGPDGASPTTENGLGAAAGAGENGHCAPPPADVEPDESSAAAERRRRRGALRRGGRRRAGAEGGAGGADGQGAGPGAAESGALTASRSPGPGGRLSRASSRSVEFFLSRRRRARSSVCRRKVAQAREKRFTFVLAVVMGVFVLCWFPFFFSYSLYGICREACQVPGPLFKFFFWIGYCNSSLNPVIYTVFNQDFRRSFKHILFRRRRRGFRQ
Summary of the method: (§1)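 Saturation binding used membranes from COS-7 cells transiently expressing each human α2-AR subtype. Membranes were incubated 1 h at room temperature with 0.1–10 nM [125I]-PIC in 50 mM Tris-HCl/120 mM sucrose. […] Reactions were stopped with PBS and filtered through GF/B. Radioactivity was counted and KD came from nonlinear regression.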

α2A-AR [2] = target: T1, α2A-AR; assay: Saturation binding assay of the radioligand; conditions: read-out: KD α2A-AR
Summary of the method: as §1

Compound: CNC[C@H](O)c1ccc(O)c(O)c1 [epinephrine]
- effect on cAMP production (CHO cells; from 10^−7 to 10^−6 M): increase
- effect on cAMP production (CHO cells; from 10^−9 to 10^−8 M): inhibition

Compound: NC[C@H](O)c1ccc(O)c(O)c1 [norepinephrine]
- effect on cAMP production (α2A-AR [1]; higher concentrations (10^−3-10^−7M)): stimulated the expression of cAMP
- effect on cAMP production (α2A-AR [1]; lower concentrations (10^−10-10^−8M)): inhibited the production of cAMP

Compound: Clc1cc(I)cc(Cl)c1NC1=NCCN1 [[^125I]-PIC, [^125I]-paraiodoclonidine]
- Kd (α2C-AR): 0.802 ± 0.053 nM
- Kd (α2A-AR [2]): 0.209 ± 0.06 nM

Compound: Cc1ccc(N(CC2=NCCN2)c2cccc(O)c2)cc1 [phentolamine]
- effect on the production of cAMP, compound alone (α2A-AR [1]; forskolin, no norepinephrine): did not have any effect
